Test results taken from article PMC5587398 (Journal of pharmaceutical and biomedical analysis, 2017).

What was measured:
[1] = Pharmacokinetic study in mice after single oral dose; assay type: in vivo, male C57BL/6 mice
Summary of the method: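 Male C57BL/6 mice (~30 g; 12 total, n=4 per time point) got a single 30 mg/kg gavage, 10 mL/kg, in 20 mM citric buffer (pH~3). K2EDTA blood was drawn at 0.167–24 hr and the plasma stored at -80°C. Plasma was precipitated with ACN/MeOH 7/3 containing deuterated IS, then run on HILIC amide +ESI SRM (0.01–25 µM calibration). Non-compartmental parameters were taken from mean concentrations per time point.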

[2] = Pharmacokinetic study in rats after single oral dose; assay type: in vivo, male Sprague-Dawley rats; conditions: plasma
Summary of the method: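 Male Sprague-Dawley rats (~300 g, n=4) got a single 30 mg/kg oral gavage, 10 mL/kg, in 20 mM citric buffer (pH~3). K2EDTA blood was drawn at 0.167, 0.5, 1, 2, 3, 5, 7 and 24 hr, and plasma was stored at -80°C. Analysis used IS-containing ACN/MeOH precipitation and HILIC-UPLC-MS/MS. Non-compartmental analysis used linear-trapezoidal AUC; t1/2 = 0.693/λ, with λ from ≥3 terminal points.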

[3] = male, C57BL/6, mouse, plasma, po, 30 mg/kg
[4] = male, Sprague-Dawley, rat, po, 30 mg/kg

## NC1=NCCN1CC(=O)O [cyclocreatine, 1-Carboxymethyl-2-iminoimidazolidine]
[1]; male, C57BL/6 (mice), Sprague-Dawley (rats), mouse, plasma, po, 30 mg/kg
  half-life: 420 to 480 min
[1]; [3]
  AUC(0-inf): 84100 ng·h/mL
  Cmax: 5620 ng/mL
  Tmax: 5 h
[1]; rodents (mice and rats), PO administration, summary statement
  absorption after PO administration: well absorbed
[2]; male SD rats (n=4), 30 mg/kg PO single dose, mean ± SD
  t(1/2): 7.9 ± 0.9 h
[2]; [4]
  AUC(0-inf): 91700 ± 18000 ng·h/mL
  Cmax: 13300 ± 2600 ng/mL
  Tmax: 34.8 ± 28.8 min
